Results as given in ChEMBL document CHEMBL4840310, “Discovery of novel 2,3,5-trisubstituted pyridine analogs as potent inhibitors of IL-1β via modulation of the p38 MAPK signaling pathway” (Eur J Med Chem, 2021).
The source made the active and inactive calls. No cut-off for these calls is given here.

Assays:
[1] = Inhibition of LPS stimulated IL-1beta in human mococyte-derived macrophages cells preincubated for 2 hrs followed by LPS stimulation and measured after 6 hrs by ELISA; type: functional; conditions: Macrophage
How it was run: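 Human monocyte-derived macrophages stimulated with LPS; IL-1β secretion measured over 10 concentrations per compound, N = 2, to compute individual IC50 values; dexamethasone run in parallel as reference. Z-score reported.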

Mus musculus [2] = test: Anti-inflammatory activity in po dosed Balb/c mouse assessed as inhibition of stimulated IL-1beta secretion in lung after 4 hrs by ELISA; type: functional, organism-based; conditions: dose 10-20 mg/kg
[3] = molecular target: T1, Mitogen-activated protein kinase 14 (Homo sapiens, UniProt Q16539); test: Binding affinity to p38 alpha MAPK (unknown origin) assessed as dissociation rate constant by surface plasmon resonance imaging
T1 sequence (Q16539 whole entry): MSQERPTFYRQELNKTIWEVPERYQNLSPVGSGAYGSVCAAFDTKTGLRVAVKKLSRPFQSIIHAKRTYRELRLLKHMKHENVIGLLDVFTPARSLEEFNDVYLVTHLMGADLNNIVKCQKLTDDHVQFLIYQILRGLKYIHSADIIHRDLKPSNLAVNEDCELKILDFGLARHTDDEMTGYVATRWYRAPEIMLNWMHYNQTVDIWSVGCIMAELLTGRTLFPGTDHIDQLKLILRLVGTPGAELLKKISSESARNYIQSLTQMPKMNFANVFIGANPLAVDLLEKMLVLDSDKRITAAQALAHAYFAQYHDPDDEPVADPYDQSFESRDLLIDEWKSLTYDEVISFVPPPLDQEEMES

Mus musculus [4] = test: Anti-inflammatory activity in po dosed Balb/c mouse assessed as inhibition of stimulated IL-1beta secretion in liver after 4 hrs by ELISA; type: functional, organism-based; conditions: dose 10-20 mg/kg
Mus musculus [5] = test: Anti-inflammatory activity in po dosed Balb/c mouse assessed as inhibition of stimulated IL-1beta secretion in brain after 4 hrs by ELISA; type: functional, organism-based; conditions: dose 10-20 mg/kg
[6] = Elimination half life in Wistar rat 65 mg/kg, po administered as single dose; type: ADME, organism-based; conditions: in vivo, read-out: beta t1/2 (converted)
How it was run: (§1)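 Female Wistar rats, 8 weeks old, given a single oral 65 mg/kg dose in PEG400/Kolliphor HS 15 (70/30 v/v); plasma drug levels sampled over time (N = 9). Tmax taken from the curve; two-compartment fit with first-order terminal elimination gave distribution and elimination half-lives.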

Mus musculus [7] = test: Anti-inflammatory activity in Balb/c mouse assessed as inhibition of stimulated IL-1beta secretion in plasma at 10 mg/kg, po after 4 hrs by ELISA; type: functional, organism-based
How it was run: (§2)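 Male BALB/c mice dosed orally with 10 or 20 mg/kg compound (DMSO stock, then 5% TPGS in PBS), vehicle controls. LPS O111:B4 0.33 mg/kg i.p. in saline given 2 h after treatment. Blood drawn retro-orbitally into heparin tubes 4 h post-LPS; plasma IL-1β by ELISA read at 450 nm.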

[8] = molecular target: T1, Mitogen-activated protein kinase 14; test: Binding affinity to p38 alpha MAPK (unknown origin) assessed as association constant by surface plasmon resonance imaging
Mus musculus [9] = test: Anti-inflammatory activity in Balb/c mouse assessed as inhibition of stimulated IL-1beta secretion in plasma at 20 mg/kg, po after 4 hrs by ELISA; type: functional, organism-based; how it was run: as §2
Macrophage [10] = test: Inhibition of LPS stimulated GM-CSF in human mococyte-derived macrophages cells at 1 uM preincubated for 2 hrs followed by LPS stimulation and measured after 6 hrs by ELISA; type: functional; conditions: time 8.0 hrs
Macrophage [11] = test: Inhibition of LPS stimulated IL-2 in human mococyte-derived macrophages cells at 1 uM preincubated for 2 hrs followed by LPS stimulation and measured after 6 hrs by ELISA; type: functional; conditions: time 8.0 hrs
Macrophage [12] = test: Inhibition of LPS stimulated IL-8 in human mococyte-derived macrophages cells at 1 uM preincubated for 2 hrs followed by LPS stimulation and measured after 6 hrs by ELISA; type: functional; conditions: time 8.0 hrs
[13] = Half life in Wistar rat 65 mg/kg, po administered as single dose; type: ADME, organism-based; conditions: in vivo; how it was run: as §1
Macrophage [14] = test: Inhibition of LPS stimulated IL-6 in human mococyte-derived macrophages cells at 1 uM preincubated for 2 hrs followed by LPS stimulation and measured after 6 hrs by ELISA; type: functional; conditions: time 8.0 hrs
[15] = Tmax in Wistar rat at 65 mg/kg, po administered as single dose; type: ADME, organism-based; conditions: in vivo; how it was run: as §1
Macrophage [16] = test: Inhibition of LPS stimulated IL-4 in human mococyte-derived macrophages cells at 1 uM preincubated for 2 hrs followed by LPS stimulation and measured after 6 hrs by ELISA; type: functional; conditions: time 8.0 hrs

SMILES | IC50 [1] | other results
CCC(=O)c1ccc(Nc2cc(S(=O)(=O)N(C)C)cnc2N2CCC(Oc3ccc(Cl)cc3)CC2)cc1 | > 10000 nM | –
CCOc1ccc(Oc2cc(S(=O)(=O)N(C)C)cnc2N2CCC(Oc3ccc(Cl)nc3)CC2)cc1 | 4000 nM | –
CN(C)S(=O)(=O)c1cnc(N2CCC(Oc3ccc(Cl)cc3)CC2)c(Nc2ccc3c(c2)OCO3)c1 | 121 nM | –
CN(C)S(=O)(=O)c1cnc(N2CCC(Oc3ccc(Cl)cc3)CC2)c(Nc2ccc3oc(CO)cc3c2)c1 | 12.8 nM | –
CN(C)S(=O)(=O)c1cnc(N2CCC(Oc3ccc(Cl)cc3)CC2)c(-c2ccc3c(c2)CCO3)c1 | 27 nM | –
CCOc1ccc(Oc2cc(S(=O)(=O)N(C)C)cnc2N2CCC(Oc3ccc(Cl)nn3)CC2)cc1 | 1100 nM | –
CCC(=O)c1ccc(-c2cc(S(=O)(=O)N(C)C)cnc2N2CCC(Oc3ccc(Cl)cc3)CC2)cc1 | > 10000 nM | –
CCOc1ccc(Oc2cc(S(=O)(=O)N(C)C)cnc2N2CCC(Oc3ccc(Cl)cc3)CC2)cc1 | 28 nM | Activity (Mus musculus [2]): Dose-Dependent Effect; koff [3]: 2.48 10^-4/s; Activity (Mus musculus [4]): Dose-Dependent Effect; Activity (Mus musculus [5]): Dose-Dependent Effect; half-life [6]: 9 h; Activity (Mus musculus [7]): Active; Ka [8]: 2.08 10^4/M/s; Activity (Mus musculus [9]): Active; inhibition (Macrophage [10]): Active; inhibition (Macrophage [11]): Active; inhibition (Macrophage [12]): Active; half-life [13]: 2.1 h; inhibition (Macrophage [14]): Active; Tmax [15]: 1 h; inhibition (Macrophage [16]): Active
CCOc1ccc(Nc2cc(S(=O)(=O)N(C)C)cnc2N2CCC(Oc3ccc(Cl)cc3)CC2)cc1 | > 10000 nM | –
CN(C)S(=O)(=O)c1cnc(N2CCC(Oc3ccc(Cl)cc3)CC2)c(Nc2ccc3c(c2)CCO3)c1 | 29 nM | –
CCOc1ccc(Oc2cc(S(=O)(=O)N(C)C)cnc2N2CCN(Cc3ccc(Cl)cc3)CC2)cc1 | > 10000 nM | –
CCCOc1ccc(Nc2cc(S(=O)(=O)N(C)C)cnc2N2CCC(Oc3ccc(Cl)cc3)CC2)cc1 | > 10000 nM | –
CCOc1ccc(Oc2cc(S(=O)(=O)N(C)C)cnc2N2CCN(Cc3ccc(Cl)nc3)CC2)cc1 | > 10000 nM | –
CN(C)S(=O)(=O)c1cnc(N2CCC(Oc3ccc(Cl)cc3)CC2)c(Oc2ccc(OCCO)cc2)c1 | > 10000 nM | –
CCOc1ccc(Oc2cc(S(=O)(=O)N(C)C)cnc2N2CCC(Oc3ccc(C(N)=O)nc3)CC2)cc1 | 337 nM | –
CN(C)S(=O)(=O)c1cnc(N2CCC(Oc3ccc(Cl)cc3)CC2)c(Oc2ccc3c(c2)CCO3)c1 | 28 nM | –
